Legend:
Assay type in all cases: functional
Details in all cases: read-out: Activity
CCRF-CEM = experiment: Growth inhibition of human CCRF-CEM cells assessed as cell growth at 10 uM incubated for 48 hrs by sulforhodamine B assay relative to control
Outline: (§1)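 NCI Developmental Therapeutics Program NCI60 panel. Compounds that were active in the 10 µM one-dose screen went on to dose–response testing. Growth at each concentration is expressed relative to untreated control (100%). GI50 (concentration giving 50% of maximal inhibition of proliferation) and TGI (concentration giving total growth inhibition) were derived from the curves.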

K562 = experiment: Growth inhibition of human K562 cells assessed as cell growth at 10 uM incubated for 48 hrs by sulforhodamine B assay relative to control
Outline: (§2)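 Submitted to the NCI Developmental Therapeutics Program for the NCI60 human tumour cell line panel. First screen at a single 10 µM concentration. Read-out is growth relative to untreated control cells set at 100%.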

MOLT-4 = experiment: Growth inhibition of human MOLT-4 cells assessed as cell growth at 10 uM incubated for 48 hrs by sulforhodamine B assay relative to control; outline: as §2
RPMI-8226 = experiment: Growth inhibition of human RPMI-8226 cells assessed as cell growth at 10 uM incubated for 48 hrs by sulforhodamine B assay relative to control
Outline: (§3)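 Run by the NCI Developmental Therapeutics Program as part of its 60-line human tumour panel. Each compound tested at a single 10 µM dose. Growth expressed as % relative to untreated control cells (100%).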

HOP-92 = experiment: Growth inhibition of human HOP-92 cells assessed as cell growth at 10 uM incubated for 48 hrs by sulforhodamine B assay relative to control; outline: as §2
NCI-H226 = experiment: Growth inhibition of human NCI-H226 cells assessed as cell growth at 10 uM incubated for 48 hrs by sulforhodamine B assay relative to control; outline: as §2
NCI-H322M = experiment: Growth inhibition of human NCI-H322M cells assessed as cell growth at 10 uM incubated for 48 hrs by sulforhodamine B assay relative to control; outline: as §2
NCI-H460 = experiment: Growth inhibition of human NCI-H460 cells assessed as cell growth at 10 uM incubated for 48 hrs by sulforhodamine B assay relative to control; outline: as §2
COLO 205 = experiment: Growth inhibition of human COLO 205 cells assessed as cell growth at 10 uM incubated for 48 hrs by sulforhodamine B assay relative to control; outline: as §1
HCT-15 = experiment: Growth inhibition of human HCT-15 cells assessed as cell growth at 10 uM incubated for 48 hrs by sulforhodamine B assay relative to control; outline: as §2
SW-620 = experiment: Growth inhibition of human SW-620 cells assessed as cell growth at 10 uM incubated for 48 hrs by sulforhodamine B assay relative to control; outline: as §3
SF-268 = experiment: Growth inhibition of human SF-268 cells assessed as cell growth at 10 uM incubated for 48 hrs by sulforhodamine B assay relative to control; outline: as §3
SF-539 = experiment: Growth inhibition of human SF-539 cells assessed as cell growth at 10 uM incubated for 48 hrs by sulforhodamine B assay relative to control; outline: as §3
SNB-19 = experiment: Growth inhibition of human SNB-19 cells assessed as cell growth at 10 uM incubated for 48 hrs by sulforhodamine B assay relative to control; outline: as §3
SNB-75 = experiment: Growth inhibition of human SNB-75 cells assessed as cell growth at 10 uM incubated for 48 hrs by sulforhodamine B assay relative to control; outline: as §3
LOX IMVI = experiment: Growth inhibition of human LOX IMVI cells assessed as cell growth at 10 uM incubated for 48 hrs by sulforhodamine B assay relative to control; outline: as §2
Malme-3M = experiment: Growth inhibition of human Malme-3M cells assessed as cell growth at 10 uM incubated for 48 hrs by sulforhodamine B assay relative to control; outline: as §2
MDA-MB-435 = experiment: Growth inhibition of human MDA-MB-435 cells assessed as cell growth at 10 uM incubated for 48 hrs by sulforhodamine B assay relative to control; outline: as §2
SK-MEL-5 = experiment: Growth inhibition of human SK-MEL-5 cells assessed as cell growth at 10 uM incubated for 48 hrs by sulforhodamine B assay relative to control; outline: as §3
UACC-257 = experiment: Growth inhibition of human UACC-257 cells assessed as cell growth at 10 uM incubated for 48 hrs by sulforhodamine B assay relative to control; outline: as §3
UACC-62 = experiment: Growth inhibition of human UACC-62 cells assessed as cell growth at 10 uM incubated for 48 hrs by sulforhodamine B assay relative to control; outline: as §3
IGROV-1 = experiment: Growth inhibition of human IGROV-1 cells assessed as cell growth at 10 uM incubated for 48 hrs by sulforhodamine B assay relative to control; outline: as §2
OVCAR-4 = experiment: Growth inhibition of human OVCAR-4 cells assessed as cell growth at 10 uM incubated for 48 hrs by sulforhodamine B assay relative to control; outline: as §3
OVCAR-5 = experiment: Growth inhibition of human OVCAR-5 cells assessed as cell growth at 10 uM incubated for 48 hrs by sulforhodamine B assay relative to control; outline: as §3
OVCAR-8 = experiment: Growth inhibition of human OVCAR-8 cells assessed as cell growth at 10 uM incubated for 48 hrs by sulforhodamine B assay relative to control; outline: as §3
NCI/ADR-RES = experiment: Growth inhibition of human NCI/ADR-RES cells assessed as cell growth at 10 uM incubated for 48 hrs by sulforhodamine B assay relative to control; outline: as §2
A498 = experiment: Growth inhibition of human A498 cells assessed as cell growth at 10 uM incubated for 48 hrs by sulforhodamine B assay relative to control; outline: as §1
RXF 393 = experiment: Growth inhibition of human RXF 393 cells assessed as cell growth at 10 uM incubated for 48 hrs by sulforhodamine B assay relative to control; outline: as §3
SN12C = experiment: Growth inhibition of human SN12C cells assessed as cell growth at 10 uM incubated for 48 hrs by sulforhodamine B assay relative to control; outline: as §3
UO-31 = experiment: Growth inhibition of human UO-31 cells assessed as cell growth at 10 uM incubated for 48 hrs by sulforhodamine B assay relative to control; outline: as §3
PC-3 = experiment: Growth inhibition of human PC-3 cells assessed as cell growth at 10 uM incubated for 48 hrs by sulforhodamine B assay relative to control; outline: as §3
MCF7 = experiment: Growth inhibition of human MCF7 cells assessed as cell growth at 10 uM incubated for 48 hrs by sulforhodamine B assay relative to control; outline: as §2
MDA-MB-231 = experiment: Growth inhibition of human MDA-MB-231 cells assessed as cell growth at 10 uM incubated for 48 hrs by sulforhodamine B assay relative to control; outline: as §2
Hs-578T = experiment: Growth inhibition of human Hs-578T cells assessed as cell growth at 10 uM incubated for 48 hrs by sulforhodamine B assay relative to control; outline: as §2
T47D = experiment: Growth inhibition of human T47D cells assessed as cell growth at 10 uM incubated for 48 hrs by sulforhodamine B assay relative to control; outline: as §3
OVCAR-3 = experiment: Growth inhibition of human OVCAR-3 cells assessed as cell growth at 10 uM incubated for 48 hrs by sulforhodamine B assay relative to control; outline: as §3

Structure (SMILES) | growth at 10 µM (CCRF-CEM) [%] | growth at 10 µM (K562) [%] | growth at 10 µM (MOLT-4) [%] | growth at 10 µM (RPMI-8226) [%] | growth at 10 µM (HOP-92) [%] | growth at 10 µM (NCI-H226) [%] | growth at 10 µM (NCI-H322M) [%] | growth at 10 µM (NCI-H460) [%] | growth at 10 µM (COLO 205) [%] | growth at 10 µM (HCT-15) [%] | growth at 10 µM (SW-620) [%] | growth at 10 µM (SF-268) [%] | growth at 10 µM (SF-539) [%] | growth at 10 µM (SNB-19) [%] | growth at 10 µM (SNB-75) [%] | growth at 10 µM (LOX IMVI) [%] | growth at 10 µM (MDA-MB-435) [%] | growth at 10 µM (SK-MEL-5) [%] | growth at 10 µM (UACC-257) [%] | growth at 10 µM (UACC-62) [%] | other results
Cc1ccc(S(=O)(=O)n2ccc(-c3ccc(OCCCF)cc3)n2)cc1 | 75.6 | 55.4 | 73.2 | 72.8 | 71.8 | 77.6 | 93.7 | 89.6 | 101 | 93.5 | 103 | 103 | 95.2 | 91.7 | 78.3 | 92.5 | 91.3 | 73.5 | 80 | 63.9 | growth at 10 µM (Malme-3M): 101%; growth at 10 µM (IGROV-1): 92.5%; growth at 10 µM (OVCAR-4): 73.2%; growth at 10 µM (OVCAR-5): 110%; growth at 10 µM (OVCAR-8): 87.7%; growth at 10 µM (NCI/ADR-RES): 77.1%; growth at 10 µM (A498): 77%; growth at 10 µM (RXF 393): 91.8%; growth at 10 µM (SN12C): 80.2%; growth at 10 µM (UO-31): 66.4%; growth at 10 µM (PC-3): 73.5%; growth at 10 µM (MCF7): 78.3%; growth at 10 µM (MDA-MB-231): 93.9%; growth at 10 µM (Hs-578T): 109%; growth at 10 µM (T47D): 72.9%
O=S(=O)(c1ccccc1)n1ccc(-c2ccc3c(c2)CCO3)n1 | 76.7 | 56 | 85.6 | 62.5 | 41.8 | 64.6 | 91.4 | 87.3 | 96.9 | 92.8 | 93.7 | 92.8 | 86.7 | 83.4 | 76.2 | 85.2 | 104 | 70.2 | 79.9 | 73.1 | growth at 10 µM (Malme-3M): 94%; growth at 10 µM (IGROV-1): 75.7%; growth at 10 µM (OVCAR-4): 70.1%; growth at 10 µM (OVCAR-5): 103%; growth at 10 µM (OVCAR-8): 84%; growth at 10 µM (NCI/ADR-RES): 76%; growth at 10 µM (A498): 71.2%; growth at 10 µM (RXF 393): 82.9%; growth at 10 µM (SN12C): 67.9%; growth at 10 µM (UO-31): 51%; growth at 10 µM (PC-3): 84.2%; growth at 10 µM (MCF7): 83.2%; growth at 10 µM (MDA-MB-231): 82.9%; growth at 10 µM (Hs-578T): 102%; growth at 10 µM (T47D): 68.8%
O=S(=O)(c1ccc(Br)cc1)n1ccc(-c2ccc(OCCCF)cc2)n1 | 92.3 | 55.6 | 75.8 | 77.1 | 74.1 | 80.6 | 104 | 90.1 | 102 | 86.4 | 107 | 98.5 | 90.2 | 95.5 | 84.5 | 100 | 98.2 | 75.4 | 77.9 | 59.9 | growth at 10 µM (Malme-3M): 89%; growth at 10 µM (IGROV-1): 89%; growth at 10 µM (OVCAR-4): 71.1%; growth at 10 µM (OVCAR-5): 103%; growth at 10 µM (OVCAR-8): 95.1%; growth at 10 µM (NCI/ADR-RES): 78.9%; growth at 10 µM (A498): 91.1%; growth at 10 µM (RXF 393): 92.7%; growth at 10 µM (SN12C): 87%; growth at 10 µM (UO-31): 69.1%; growth at 10 µM (PC-3): 79.5%; growth at 10 µM (MCF7): 75.6%; growth at 10 µM (MDA-MB-231): 101%; growth at 10 µM (Hs-578T): 115%; growth at 10 µM (T47D): 72.6%
CC(=O)c1ccc2c(N)c(C(=O)Nc3ccccc3)sc2n1 | 101 | 95 | 107 | 89 | 74 | 93.4 | 114 | 101 | 105 | 96.7 | 99.4 | 112 | 97 | 105 | 99.5 | 105 | 106 | 98.5 | 102 | 115 | growth at 10 µM (IGROV-1): 113%; growth at 10 µM (OVCAR-3): 119%; growth at 10 µM (OVCAR-4): 84.2%; growth at 10 µM (OVCAR-5): 113%; growth at 10 µM (OVCAR-8): 100%; growth at 10 µM (NCI/ADR-RES): 103%; growth at 10 µM (A498): 70.3%; growth at 10 µM (RXF 393): 100%; growth at 10 µM (SN12C): 110%; growth at 10 µM (UO-31): 103%; growth at 10 µM (PC-3): 97.4%; growth at 10 µM (MCF7): 96.8%; growth at 10 µM (MDA-MB-231): 112%; growth at 10 µM (Hs-578T): 106%; growth at 10 µM (T47D): 93.7%
CC(=O)c1cccc(NC(=O)c2sc3nc4c(cc3c2N)C(=O)CCC4)c1 | 99.7 | 79.8 | 107 | 92.7 | 92.8 | 102 | 111 | 108 | 100 | 93.7 | 98.4 | 110 | 101 | 99.5 | 94.2 | 106 | 66.8 | 96 | 99.3 | 98.4 | growth at 10 µM (IGROV-1): 96.2%; growth at 10 µM (OVCAR-3): 120%; growth at 10 µM (OVCAR-4): 88.1%; growth at 10 µM (OVCAR-5): 106%; growth at 10 µM (OVCAR-8): 101%; growth at 10 µM (NCI/ADR-RES): 107%; growth at 10 µM (A498): 86.9%; growth at 10 µM (RXF 393): 104%; growth at 10 µM (SN12C): 109%; growth at 10 µM (UO-31): 99.7%; growth at 10 µM (PC-3): 96.3%; growth at 10 µM (MCF7): 84.4%; growth at 10 µM (MDA-MB-231): 100%; growth at 10 µM (Hs-578T): 106%; growth at 10 µM (T47D): 93.8%
